Measurements taken from ChEMBL document CHEMBL3585302, “Synthesis and antibacterial activities of cadiolides A, B and C and analogues” (Bioorg Med Chem, 2015).

Experiments:
Escherichia coli [1] = assay: Antibacterial activity against Escherichia coli CECT 100 assessed as inhibition of microbial growth incubated for 18 hrs by 2-fold microtiter broth dilution method; type: functional, organism-based; details: CECT 100, 18 h
How it was run: (§1)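 Compounds in DMSO, ten 2-fold serial dilutions (125 down to 0.24 µg/mL tested). Bacteria at OD620 = 0.001 in Nutrient Broth mixed 1:1 with dilutions. Incubated overnight (18 h) at 28°C or 37°C according to strain. Growth read turbidimetrically at OD620. MIC is the lowest concentration giving complete growth inhibition. Triplicate runs. Tetracycline as reference.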

Escherichia coli [2] = assay: Antibacterial activity against Escherichia coli CECT 405 assessed as inhibition of microbial growth incubated for 18 hrs by 2-fold microtiter broth dilution method; type: functional, organism-based; details: CECT 405, 18 h; how it was run: as §1
[3] = Selectivity index, ratio of cytotoxicity against human neutrophils by annexin V-FITC and propidium iodide staining based cytofluorometry to antibacterial IC50 against Enterococcus faecalis CECT 481; type: toxicity; details: read-out: Selectivity Index
Staphylococcus aureus = assay: Antibacterial activity against Staphylococcus aureus CECT 86 assessed as inhibition of microbial growth incubated for 18 hrs by 2-fold microtiter broth dilution method; type: functional, organism-based; details: CECT 86, 18 h; how it was run: as §1
[4] = Cytotoxicity against human neutrophils assessed as reduction in cell viability at 100 uM incubated for 24 hrs by MTT assay; type: cell-based; details: neutrophil
How it was run: (§2)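 Neutrophils from buffy coats of healthy donors were isolated by Ficoll-Hypaque gradient and seeded at 2 x 10⁵ cells/mL in supplemented RPMI. Exposed to 30 or 100 µM for 24 h at 37 °C, then MTT (2 mg/mL in PBS) added for 3 h. Formazan dissolved in DMSO and read at 560 and 630 nm. Mean ± SEM of n=6-9 independent experiments, compared against vehicle.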

[5] = Toxicity in human neutrophils assessed as induction of apoptosis at 30 and 100 uM incubated for 24 hrs by annexin V-FITC and propidium iodide staining based cytofluorometry; type: cell-based; details: neutrophil
How it was run: (§3)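 Freshly isolated donor neutrophils (2 x 10⁶ cells/mL stock, diluted into supplemented RPMI) cultured 24 h with 30 or 100 µM. Stained with annexin V-FITC/propidium iodide; 1 x 10⁴ cells analysed by flow cytometry. Gating: annexin V+/PI− apoptotic, V+/PI+ late apoptotic/necrotic, V−/PI− viable. Mean ± SEM, n=3, compared against vehicle.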

Bacillus subtilis = assay: Antibacterial activity against Bacillus subtilis CECT 35 assessed as inhibition of microbial growth incubated for 18 hrs by 2-fold microtiter broth dilution method; type: functional, organism-based; details: CECT 35, 18 h; how it was run: as §1
[6] = Selectivity index, ratio of cytotoxicity against human neutrophils by annexin V-FITC and propidium iodide staining based cytofluorometry to antibacterial IC50 against Escherichia coli CECT 405; type: toxicity; details: read-out: Selectivity Index
Salmonella typhi = assay: Antibacterial activity against Salmonella typhi CECT 409 assessed as inhibition of microbial growth incubated for 18 hrs by 2-fold microtiter broth dilution method; type: functional, organism-based, Salmonella enterica subsp. enterica serovar Typhi; details: Salmonella enterica, CECT 409, 18 h
How it was run: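 Compounds in DMSO, ten 2-fold serial dilutions (125 down to 0.24 µg/mL), mixed 1:1 with bacteria in Nutrient Broth at OD620 = 0.001. Incubated overnight (18 h) at 28 or 37 °C depending on strain. Growth read turbidimetrically at OD620; MIC is the lowest concentration completely inhibiting growth, per CLSI. Triplicate runs; tetracycline reference.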

[7] = Selectivity index, ratio of cytotoxicity against human neutrophils by annexin V-FITC and propidium iodide staining based cytofluorometry to antibacterial IC50 against Staphylococcus aureus CECT 86; type: toxicity; details: read-out: Selectivity Index
[8] = Selectivity index, ratio of cytotoxicity against human neutrophils by annexin V-FITC and propidium iodide staining based cytofluorometry to antibacterial IC50 against Salmonella typhi CECT 409; type: toxicity; details: read-out: Selectivity Index
[9] = Selectivity index, ratio of cytotoxicity against human neutrophils by MTT assay to antibacterial IC50 against Staphylococcus aureus CECT 86; type: toxicity; details: read-out: Selectivity Index
[10] = Toxicity in human neutrophils assessed as cell survival at 30 uM incubated for 24 hrs by annexin V-FITC and propidium iodide staining based cytofluorometry; details: neutrophil; how it was run: as §3
[11] = Toxicity in human neutrophils assessed as induction of necrosis at 100 uM incubated for 24 hrs by annexin V-FITC and propidium iodide staining based cytofluorometry; type: cell-based; details: neutrophil; how it was run: as §3
Enterococcus faecalis = assay: Antibacterial activity against Enterococcus faecalis CECT 481 assessed as inhibition of microbial growth incubated for 18 hrs by 2-fold microtiter broth dilution method; type: functional, organism-based; details: CECT 481, 18 h; how it was run: as §1
[12] = test system: Pectobacterium carotovorum; assay: Antibacterial activity against Erwinia carotovora CECT 225 assessed as inhibition of microbial growth incubated for 18 hrs by 2-fold microtiter broth dilution method; type: functional, organism-based; details: CECT 225, 18 h; how it was run: as §1
Bacillus cereus = assay: Antibacterial activity against Bacillus cereus CECT 148 assessed as inhibition of microbial growth incubated for 18 hrs by 2-fold microtiter broth dilution method; type: functional, organism-based; details: CECT 148, 18 h; how it was run: as §1
[13] = Selectivity index, ratio of cytotoxicity against human neutrophils by MTT assay to antibacterial IC50 against Salmonella typhi CECT 409; type: toxicity; details: read-out: Selectivity Index
[14] = Selectivity index, ratio of cytotoxicity against human neutrophils by MTT assay to antibacterial IC50 against Escherichia coli CECT 405; type: toxicity; details: read-out: Selectivity Index
[15] = Cytotoxicity against human neutrophils assessed as reduction in cell viability at 30 uM incubated for 24 hrs by MTT assay; type: cell-based; details: neutrophil; how it was run: as §2
[16] = Selectivity index, ratio of cytotoxicity against human neutrophils by MTT assay to antibacterial IC50 against Enterococcus faecalis CECT 481; type: toxicity; details: read-out: Selectivity Index

O=C1O/C(=C\c2ccc(O)c(Br)c2)C(c2cc(Br)c(O)c(Br)c2)=C1C(=O)c1ccco1
IC50 (Escherichia coli [1]): 25.6 µM | MIC (Escherichia coli [1]): 15.6 µg/mL | IC50 (Escherichia coli [2]): 6.38 µM | MIC (Escherichia coli [2]): 3.9 µg/mL | selectivity ratio [3]: 5 | IC50 (Staphylococcus aureus): 3.19 µM | MIC (Staphylococcus aureus): 1.95 µg/mL | Activity [4]: Toxic | Activity [5]: Non-toxic | MIC (Bacillus subtilis): 125 µg/mL | selectivity ratio [6]: 5 | IC50 (Salmonella typhi): 3.19 µM | MIC (Salmonella typhi): 1.95 µg/mL | selectivity ratio [7]: 5 | selectivity ratio [8]: 5 | selectivity ratio [9]: 5 | Activity [10]: Non-toxic | Activity [11]: 57% | IC50 (Enterococcus faecalis): 3.19 µM | MIC (Enterococcus faecalis): 1.95 µg/mL | MIC [12]: 125 µg/mL | IC50 (Bacillus cereus): 6.38 µM | MIC (Bacillus cereus): 3.9 µg/mL | selectivity ratio [13]: 5 | selectivity ratio [14]: 5 | Activity [15]: Non-toxic | selectivity ratio [16]: 5
